Activity calls are given as the source filed them. No cut-off for these calls is given here.
Key:
[1] = Thiol reactivity of compound in phosphate buffer with N-acetyl cysteine at pH 7.4 assessed as micheal adduct formation by measuring conversion rate measured after 24 hrs by HPLC-MS analysis; type: physicochemical; conditions: pH 7.4, 24 h
[2] = tested on: Severe acute respiratory syndrome coronavirus 2; assay: Inhibition of recombinant SARS-CoV-2 main protease using Dabcyl-KTSAVLQSGFRKME-Edans as substrate assessed as reduction in proteolytic activity at 20 uM preincubated for 10 mins followed by substrate addition and measured after 10 mins by FRET-based enzymatic cleavage assay relative to control; conditions: time 20.0 min
Procedure, shortened: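 Recombinant SARS-CoV-2 Mpro at 50 nM final, with 25 µM final substrate and 20 µM final compound, in 20 mM Tris pH 7.5, 0.1 mM EDTA, 1 mM DTT, 200 mM NaCl. Substrate cleavage was followed at 25 °C as rising Edans fluorescence (ex 335/em 493 nm) after release of the Dabcyl quencher.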

[3] = tested on: BXPC-3; assay: Cytotoxicity against human BXPC-3 cells assessed as inhibition of cell growth incubated for 5 days by MTS assay; conditions: BXPC-3, 120 h
[4] = target: Procathepsin L (Homo sapiens) (UniProt P07711); assay: Inhibition of human cathepsin L using Z-phe-Arg-AMC as substrate at 20 uM by FRET-based enzymatic cleavage assay relative to control
[5] = tested on: CAPAN-1; assay: Cytotoxicity against human CAPAN-1 cells assessed as inhibition of cell growth incubated for 5 days by MTS assay; conditions: CAPAN-1, 120 h
[6] = Thiol reactivity of compound in phosphate buffer with N-acetyl cysteine at pH 7.4 assessed as micheal adduct formation by measuring conversion rate measured after 1 hrs by HPLC-MS analysis; type: physicochemical; conditions: pH 7.4, 1 h
Procedure, shortened: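 Compound with 1.1 equiv N-acetylcysteine in PBS pH 7.4 containing 10% ACN, stirred 1 h at 37 °C. The mixture was concentrated under reduced pressure, and consumption of starting material and adduct formation were followed by HPLC-MS.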

[7] = target: Cathepsin B (Homo sapiens) (UniProt P07858); assay: Inhibition of human cathepsin B using Z-phe-Arg-AMC as substrate at 20 uM by FRET-based enzymatic cleavage assay relative to control
[8] = Thiol reactivity of compound in phosphate buffer with N-acetyl cysteine at pH 7.4 assessed as micheal adduct formation measured after 24 hrs by 19F-NMR spectroscopic analysis; type: physicochemical; conditions: pH 7.4, 24 h
[9] = Inhibition of recombinant SARS-CoV-2 main protease using Dabcyl-KTSAVLQSGFRKME-Edans as substrate assessed as reduction in proteolytic activity preincubated for 10 mins followed by substrate addition and measured after 10 mins by FRET-based enzymatic cleavage assay; set-up: species or system Severe acute respiratory syndrome coronavirus 2
[10] = tested on: Human coronavirus OC43; assay: Antiviral activity against HCoV-OC43 infected in human HCT-8 cells preincubated with cell for 1 hrs followed by viral infection and measured after 72 hrs by focus forming reduction assay; type: functional, organism-based; conditions: Betacoronavirus 1, HCT-8

Procathepsin L (Homo sapiens), sequence (P07711 114-333 limits assumed): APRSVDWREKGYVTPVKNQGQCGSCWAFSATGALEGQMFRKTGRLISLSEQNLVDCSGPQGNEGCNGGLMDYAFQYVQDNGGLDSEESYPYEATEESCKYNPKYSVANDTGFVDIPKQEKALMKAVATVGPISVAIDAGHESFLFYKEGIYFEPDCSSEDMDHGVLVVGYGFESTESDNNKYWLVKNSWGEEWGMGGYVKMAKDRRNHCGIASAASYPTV

Row | SMILES | inhibition [2] [%] | IC50 [3] [µM] | inhibition [4] | IC50 [5] [µM] | further results
1 | CCOC(=O)/C=C/c1ccc(NC(=O)[C@H](Cc2ccccc2)NC(=O)OCc2ccccc2)cc1 | 40 | – | – | – | Activity [1]: 70%
2 | CCOC(=O)/C(F)=C/c1ccc(NC(=O)[C@H](Cc2ccccc2)NC(=O)OCc2ccccc2)cc1 | – | 25.9 | inactive | 40.6 | –
3 | CCOC(=O)/C(F)=C/c1ccc(NC(=O)[C@H](Cc2ccccc2)NC(=O)c2cc3ccccc3[nH]2)cc1 | – | 14.1 | inactive | 28.3 | –
4 | CCOC(=O)/C(F)=C/c1ccc(NC(=O)[C@H](Cc2ccccc2)NC(=O)OCc2c[nH]c3ccccc23)cc1 | – | 5.79 | 29% | 20.8 | Activity [6]: ~ 80%; inhibition [7]: 20%
5 | CCOC(=O)/C(F)=C/c1ccc(N)cc1 | – | – | – | – | Activity [8]: Active
6 | CCOC(=O)/C=C/c1ccc(NC(=O)[C@H](Cc2ccccc2)NC(=O)OCc2c[nH]c3ccccc23)cc1 | 60 | – | – | – | IC50 [9]: 12.4 µM; EC50 [10]: 9.14 µM

Source: ChEMBL document CHEMBL6087409, “Synthesis of α-fluorocinnamate derivatives as novel cathepsin S inhibitors with in vitro antiproliferative activity against pancreatic cancer cells” (Bioorg Med Chem, 2024)
